# Shown are actives, neighbours in structure and some others; about 1.4% of the full set was active somewhere.
# Apaf-1 inh – inhibitors of human Apaf-1 apoptosome; O14727; reconstituted apoptosome caspase-3 activity, DEVD-Rh110 fluorescence; inhibition, % at 20 µM; 330,000 compounds, 0.71% hits; active = inhibition of at least 40% at 20 µM;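 also: plate controls were DMSO wells for no effect and DEVD-CHO caspase inhibitor wells for full effect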
#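 Material: reconstituted apoptosome with Apaf-1, cytochrome c, caspase-9, procaspase-3, dATP. Technique: Rh110 fluorescence intensity. Buffer or medium: pH 7.5 Hepes buffer with CHAPS, BSA, DTT. Times: 30 min plus 50 min, RT.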
# UBC9 SUMO inh – blocks human SUMOylation mediated by UBC9. P63279. HTRF SUMOylation assay, SAE1/SAE2 + UBC9, in vitro. inhibition, % at 35 µM. 290,000 compounds, 0.36% hits; in the data active = inhibition above about 50%, passing the limit was not always enough; inconclusive = no clear call, values can overlap the other calls
# GSTO1 counter – counter-screen for RBBP9 inhibitors: inhibitors of human GSTO1 | P78417 | recombinant GSTO1, activity-based probe fluorescence polarization | inhibition, % at 5.96 µM | 300,000 compounds, 1.1% hits | AID 1974;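 active = inhibition above the campaign mean inhibition plus 3 SD, cut at about 35% in these data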;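 also: 0% = GSTO1-1 with DMSO and 100% = wells lacking GSTO1-1 enzyme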
# HKDC1 inh – HKDC1 (human) hexokinase inhibition; 340,000 compounds, 0.16% hits; inhibition, % at 20 µM; Q2TB90; recombinant HKDC1, G6PDH/diaphorase resazurin coupled fluorescence; AID 493160;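 active = inhibition above about 35% when tested at 20 µM, limit read from the data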;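 also: plate controls were DMSO wells with enzyme for no effect and DMSO wells lacking enzyme for full effect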
# Target sequence (Q2TB90 whole entry, looked up): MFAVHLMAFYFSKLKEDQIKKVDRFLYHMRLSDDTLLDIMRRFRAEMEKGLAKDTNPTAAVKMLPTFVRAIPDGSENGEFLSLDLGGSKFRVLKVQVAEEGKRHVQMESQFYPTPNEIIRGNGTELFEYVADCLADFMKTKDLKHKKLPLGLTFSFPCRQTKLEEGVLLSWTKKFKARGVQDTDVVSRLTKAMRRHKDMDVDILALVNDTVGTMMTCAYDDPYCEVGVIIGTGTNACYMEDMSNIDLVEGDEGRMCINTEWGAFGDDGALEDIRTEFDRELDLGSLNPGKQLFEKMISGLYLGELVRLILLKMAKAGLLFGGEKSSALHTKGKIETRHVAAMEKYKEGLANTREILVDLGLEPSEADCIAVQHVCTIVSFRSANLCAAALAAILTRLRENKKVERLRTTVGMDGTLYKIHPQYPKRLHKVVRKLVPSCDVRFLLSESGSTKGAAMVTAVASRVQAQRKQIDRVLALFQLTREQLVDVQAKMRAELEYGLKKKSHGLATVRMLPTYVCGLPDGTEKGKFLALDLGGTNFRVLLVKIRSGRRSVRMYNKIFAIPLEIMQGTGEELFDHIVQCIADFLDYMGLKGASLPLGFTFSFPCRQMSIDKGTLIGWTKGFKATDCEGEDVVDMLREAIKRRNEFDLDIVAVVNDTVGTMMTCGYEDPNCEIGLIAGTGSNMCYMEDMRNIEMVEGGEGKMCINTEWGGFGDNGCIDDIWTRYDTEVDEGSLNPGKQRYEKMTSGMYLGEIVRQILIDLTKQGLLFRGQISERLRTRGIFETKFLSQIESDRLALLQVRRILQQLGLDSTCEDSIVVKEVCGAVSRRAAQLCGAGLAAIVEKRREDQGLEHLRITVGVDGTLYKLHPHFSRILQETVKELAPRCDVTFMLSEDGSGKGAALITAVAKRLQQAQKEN
#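 Assay system – recombinant HKDC1 (HK5) hexokinase enzyme, produced in-house · Input – HKDC1 at 5 µg/mL · Reagent – glucose plus 1 mM ATP as hexokinase substrates · Timing – 90 min reaction incubation at room temperature, dark · Measured by – G6PDH/diaphorase-coupled fluorescence, 1 mM NADP, 100 µM resazurin, 525/613 nm · Benchmarks – DMSO-enzyme wells negative, buffer-substituted wells positive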
# Redox H2O2 prof – compounds producing H2O2 with reducing agent – biochemical, NIH compound library profiling, artefact control for MLSCN library redox annotation, primary screen; DTT-dependent redox cycling H2O2, phenol red/HRP absorbance; 100% = 100 µM peroxide control, 0% = buffer; activation, % at 10 µM; 200,000 compounds, 0.03% hits; AID 878;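 active = activation of at least 50% relative to the plate's high and low controls in the primary single-dose screen; inactive = activation below 50%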;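 also: compound incubated with DTT at 0.8 mM final as the reducing agent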
# GSTO1 confirm – GSTO1 (human) inhibition, confirmation. shares compounds with GSTO1 counter. recombinant GSTO1, probe fluorescence polarization. inhibition, % at 5.96 µM. 2,400 compounds, 54% hits;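 active = inhibition above the primary screen's cutoff, its mean inhibition plus 3 SD, cut at about 35% in these data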;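 also: loss of polarization as inhibitors block binding of rhodamine sulfonate ester activity probe; 0% = GSTO1 with DMSO and 100% = wells lacking GSTO1 enzyme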
# GSTO1 ABPP inh – inhibitors of recombinant human GSTO1. shares compounds with GSTO1 counter. gel ABPP SE-Rh probe fluorescence. inhibition, % at 1 µM. 130 compounds, 30% hits. AID 463110;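 active = inhibition of the enzyme GSTO1 above about 75%, limit read from the data; inactive = inhibition below that limit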
# Apaf-1 inh conf2 – confirmation of Apaf-1 inhibitors; shares compounds with Apaf-1 inh; reconstituted apoptosome, caspase-3 DEVD-Rh110 fluorescence; inhibition, % at 20 µM; 1,800 compounds, 25% hits; AID 504614;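 active = mean inhibition of at least 40% at 20 µM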;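 also: plate controls were DMSO wells for no effect and DEVD-CHO caspase inhibitor control wells for full effect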
# Rh110 interf inh – Rh110 signal interference in Apaf-1 inhibitor counter-screen | activation (fluorescence interference), % at 20 µM | AID 504615 | Rh110 fluorescence interference, quenched caspase reaction | shares compounds with Apaf-1 inh | 1,800 tested, under 10 active;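 active = signal rise of 40% or more at 20 µM, treated as a fluorescence artifact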
# Apaf1 inh interf – Apaf-1 inhibitor counter-screen fluorescence artifact. shares compounds with Apaf-1 inh. fluorescence interference counterscreen, Apaf-1 assay format. IC50, µM. 460 tested, under 10 active. AID 588538; call rule not given here
# HKDC1 act conf – confirmation of human HKDC1 activators; shares compounds with HKDC1 inh; recombinant HKDC1, G6PDH/diaphorase resazurin fluorescence; stronger effect = lower value; inhibition, % at 20 µM; 740 compounds, 14% hits; AID 504708;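 active = inhibition at or below a set negative limit, negative inhibition meaning the enzyme was activated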
# Starred values were filed as active, the others as inactive; ? = inconclusive; . = not tested or not shown.
SMILES,Apaf-1 inh,UBC9 SUMO inh,GSTO1 counter,HKDC1 inh,Redox H2O2 prof,GSTO1 confirm,others
CC(C)CCNC(=O)c1c(N)n(CC2CCCO2)c2nc3ccccc3nc12 (configuration not stated),91*,99,54*,7,0,57*,
O=C1NC(=O)C(=Cc2cc3c(cc2[N+](=O)[O-])OCO3)C(=O)N1,-16,99*,25,4,0,.,
Nc1c(C(=O)NCCN2CCOCC2)c2nc3ccccc3nc2n1Cc1ccccc1,82*,17,4,6,.,.,
COCCCn1c(N)c(C(=O)NCc2ccco2)c2nc3ccccc3nc21,95*,98,76*,15,.,2,Apaf-1 inh conf2=19;Rh110 interf inh=7
CCCCCc1nc2c(c(=O)c3ccccc3n2C)c(=O)n1C1CCCCCC1,35,6,-5,31,1,.,HKDC1 act conf=17
O=C1NC(=O)C(=Cc2ccccc2[N+](=O)[O-])C(=O)N1,.,.,.,-2,.,.,
CC(C)Oc1ccc(Cc2c(O)[nH]c(=O)[nH]c2=O)cc1,-23,11,40*,-3,3,5,
O=C(N/N=C/c1c(O)n(C2CCCCC2)c(=S)[nH]c1=O)c1ccccc1O,12,.,-78,-10,.,.,
CN1CCc2cc3c(c4c2C1Cc1ccccc1-4)OCO3 (configuration not stated),91*,37,77*,32,.,63*,Apaf-1 inh conf2=67*;Rh110 interf inh=9;Apaf1 inh interf=>100;HKDC1 act conf=-1
COc1cc2c(cc1O)[C@@H]1Cc3ccc(OC)c(O)c3CN1CC2,93*,.,69*,16,.,6,Apaf-1 inh conf2=58*;Rh110 interf inh=-4;Apaf1 inh interf=>100
COc1ccc(OC)c(N2C(=O)NC(=O)/C(=C\c3ccc([N+](=O)[O-])s3)C2=O)c1,25,39,40*,12,0,26,
COP(=S)(OC)SCN1C(=O)c2ccccc2C1=O,12,28,38*,-4,2,60*,
Cc1ccc(OC(F)F)c(N2C(=O)C3C4CCC(O4)C3C2=O)c1 (configuration not stated),13,.,.,-4,.,.,
CCC(C)NC(=O)c1c(N)n(CC2CCCO2)c2nc3ccccc3nc12 (configuration not stated),94*,101,38*,16,-1,58*,Apaf-1 inh conf2=56*;Rh110 interf inh=12;Apaf1 inh interf=>100
CS(=O)(=O)NNP(=O)(NNS(C)(=O)=O)NC(=O)c1ccc(Br)cc1,-10,-1,-8,-10,.,.,
CCOCN(C(=O)CCl)c1c(C)cccc1CC,14,.,83*,-19,.,92*,GSTO1 ABPP inh=0
Nc1c(C(=O)NCCc2ccccc2)c2nc3ccccc3nc2n1CCN1CCOCC1,8,-10,10,-2,3,.,
CCCCCCCCCCCCCCCC[N+](C)(C)C,85*,.,6,9,.,.,Apaf-1 inh conf2=46*;Rh110 interf inh=15;Apaf1 inh interf=>100
COC(=O)C[C@]1(C(=O)OC)CN(C#N)N(c2ccc(Cl)cc2)C12c1ccccc1-c1ccccc12,22,1,1,87*,-1,.,HKDC1 act conf=62
CCCCCC[N+](=O)[O-],-6,.,.,-3,.,.,
CC[C@H]1CN2CC[C@@]3(C(=O)Nc4ccccc43)[C@@H]2C[C@@H]1/C(=C\OC)C(=O)OC,-10,.,-2,-5,.,.,
O=C1NC(=O)N(Cc2ccccc2)C(=O)/C1=C\c1ccco1,14,16,18,21,-3,.,
C=CCn1c(O)c(C(CC)=Nc2ccc(N(C)C)cc2)c(=O)[nH]c1=O,6,40,65*,-4,.,3,
Nc1c(C(=O)OCc2ccccc2)c2nc3ccccc3nc2n1Cc1cccs1,86*,8,51*,-4,0,30,Apaf-1 inh conf2=23;Rh110 interf inh=18
COC(=O)C1=C(c2cccc(OCc3ccccc3)c2)C[C@@H]2CC[C@H]1N2C(=O)NCc1ccc(C(F)(F)F)cc1,22,.,.,-1,.,.,
SMILES,Apaf-1 inh,UBC9 SUMO inh,GSTO1 counter,HKDC1 inh,Redox H2O2 prof,GSTO1 confirm,others
C/C=C(\C)C(=O)OC1C(C)=C2C(C1OC(=O)CCCCC)C(C)(OC(C)=O)CC(OC(=O)CCC)C1(O)C2OC(=O)C1(C)O (configuration not stated),18,-14,4,.,.,.,
COC(=O)[C@@H]1[C@@H](C(=O)OC)C2(c3ccccc3-c3ccccc32)N(c2ccc(Cl)cc2)N1C#N,29,1,-5,62*,0,.,HKDC1 act conf=43
O=S1(=O)N(CCN2CC=C(c3c[nH]c4cc(F)ccc34)CC2)c2cccc3c2N1CCC3,51*,.,-2,5,.,.,Apaf-1 inh conf2=15;Rh110 interf inh=-4
C[n+]1c(-c2ccccc2)c2cc(N)ccc2c2ccc(N)cc21,98*,101*,104*,3,.,90*,Apaf-1 inh conf2=80*;Rh110 interf inh=2;Apaf1 inh interf=>100
CCOC(=O)c1c(N)n(CCN2CCCCC2)c2nc3ccccc3nc12,-7,18,7,8,1,.,
COC(=O)C1=C(c2c(C)noc2C)C[C@@H]2CC[C@H]1N2C(=O)NCCOc1ccc(OC)cc1,-3,.,.,-2,.,.,
CCOc1cccc(=NC2CCCCC2)c2c(C)n(C)c(C)c12,-16,12,-17,8,.,.,
Cc1ccc(OP2(=O)Nc3cc(C)c(C)cc3S2)cc1 (configuration not stated),.,.,.,-41,.,.,HKDC1 act conf=-23
CC1CCCN(C(=O)CCl)C1 (configuration not stated),-3,6,66*,-4,-1,84*,GSTO1 ABPP inh=57
O=C1NC(=O)N(CCC2=CCCCC2)C(=O)/C1=C/c1cccs1,4,23,21,13,.,.,
CN(C)C(=O)Oc1ccc2nnc3ccnn3c2c1,-2,27,-2,0,.,.,
O=[N+]([O-])c1cc2c(cc1CNCCc1ccc3c(c1)OCO3)OCO2,-12,6,6,-4,1,.,
COP(=O)(OC)C1(O)C(=O)Nc2ccc(Br)cc21 (configuration not stated),0,-8,9,12,0,.,
CCC(=NCCCn1ccnc1)c1c(O)n(-c2ccc(OC)cc2)c(=O)[nH]c1=O,-3,18,5,-3,.,.,
